Measurements: the EternaBench riboswitch data

System: MS2 coat protein
Test: apparent Kd, MS2 coat protein; higher = weaker binding; RNA-MaP array; FMN 200 µM where present
How it was run: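 Binding was read on Illumina sequencing-chip clusters where stalled E. coli RNA polymerase had transcribed each design. A titration of SNAP-549-labelled MS2 coat protein began at 0.7 or 1.5 nM and doubled to 3 µM, once without ligand and once with constant ligand, in 100 mM Tris-HCl pH 7.5, 80 mM KCl, 4 mM MgCl2, BSA, DTT, yeast tRNA and Tween-20. The apparent Kd is the median of filtered per-cluster binding-curve fits, based on green signal normalised to red-channel RNA signal and control-cluster median Fmax.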

[1] = designed as: OFF switch for flavin mononucleotide, no ligand
[2] = ligand present: flavin mononucleotide, designed as: OFF switch for flavin mononucleotide
[3] = designed as: ON switch for flavin mononucleotide, no ligand
[4] = ligand present: flavin mononucleotide, designed as: ON switch for flavin mononucleotide

## UCGUUGUCAGGAUAUCGUUAAUUUAAUUGUUUGUAUUAGUUCGAGAAGGGACAUGAGGAUCACCCAUGUUUGUU
[1]
  apparent Kd: 0.0572 µM
[2]
  apparent Kd: 0.154 µM

## UUUAAGUCAGGAUAUCGUUAAUUUAAUUAUUUAUUUUAAUUCGAGAAGGGACAUGAGGAUCACCCAUGUAAUUU
[1]
  apparent Kd: 0.0361 µM
[2]
  apparent Kd: 0.0559 µM

## AGUGCGUAUGUGAGGAUAUGCUGGUCCUUGGCUCGGCAGAAGGCACAUGAGGAUCACCCAUGUGGUGUCGUACC
[1]
  apparent Kd: 0.033 µM
[2]
  apparent Kd: 0.151 µM

## GAUUAACAUGAGGAUCACCCAUGUGAGGAUAUGAACUUGCCCACUUUCCCUUUAGAGUUUAGAAGGCGCAUUCU
[1]
  apparent Kd: 0.0298 µM
[2]
  apparent Kd: 0.0306 µM

## GAGCUCAAGCAGAAGGCCAUAUGUCAAUCGACAUGAGGAUCACCCAUGUAUGAGCUCGGCGUCGUGGAGGAUAUGCAGGCUCUA
[3]
  apparent Kd: 0.351 µM
[4]
  apparent Kd: 0.0176 µM

## ACAAAGUGAGGAUAUGCUUUUAUUUAUUAUUAUUAUUAUUUGCAGAAGGCACAUGAGGAUCACCCAUGUAAGAA
[1]
  apparent Kd: 0.0329 µM
[2]
  apparent Kd: 0.0255 µM

## GUAGCAUGCCAAGGAUAUUCAUAUAGUAGGCAAACAUGAGGAUCACCCAUGUAGUGAGAGCCCUGGGAGAAGGUGGGAUGCUAC
[3]
  apparent Kd: 0.0179 µM
[4]
  apparent Kd: 0.0161 µM

## UUAUUAUGUGUAGGAUAUGCAUAUUAUGAUUAUGCAGAAGGACAUGAGGAUCACCCAUGUAUAUUAUUAUUAUAUAUUAUAUAU
[1]
  apparent Kd: 0.0133 µM
[2]
  apparent Kd: 0.0211 µM

## UGUUGUAUUACAGGAUAUCUAUUGUUUUUGUUUAGAGAAGGGUAUUCACAUGAGGAUCACCCAUGUAUAUACGAGGAAGUUGUG
[3]
  apparent Kd: 0.0628 µM
[4]
  apparent Kd: 0.072 µM

## CGGCAAUGACGAGGAUAUAGACAUGAGGAUCACCCAUGUAACAGUAUUACAGGGCGUCUUCUCAGCUAGAAGGCGUUCUAUGCC
[1]
  apparent Kd: 0.0373 µM
[2]
  apparent Kd: 0.0884 µM

## UAUAUUUAUGUAGGAUAUGGUAUAUAAAAUAUACCAGAAGGACAUGAGGAUCACCCAUGUAUGAAAUUCCAUAAUAACCGUGUA
[1]
  apparent Kd: 0.0111 µM
[2]
  apparent Kd: 0.0122 µM

## CCUCCGUAUGAGGAUAUCGUCCAGGAAACUGGACGAGAAGGCAUGACAUGAGGAUCACCCAUGUUAAAGUGAUG
[1]
  apparent Kd: 0.0214 µM
[2]
  apparent Kd: 0.0584 µM

## AACAGGUUCACAUGAGGAUCACCCAUGUUAGCCUAACGUAGGAGAAGGACGGUAGCUGGGCUGACGUAGGAUAUCCUACUGUGA
[3]
  apparent Kd: 0.00922 µM
[4]
  apparent Kd: 0.0048 µM

## GCGUCACAAUUAGAACCGAUACGAACAUGAGGAUCACCCAUGUAGGAUAUGCUAGAAGUUGAGUUGCAGAAGGACAUUUAUCGC
[1]
  apparent Kd: 0.0111 µM
[2]
  apparent Kd: 0.0106 µM

## GGAUAGUGAGGAUAUGCAUACGGUGUAAGUCCCAGAUCGAAACAUGAGGAUCACCCAUGUAGAAGGCGCAAAAC
[1]
  apparent Kd: 0.0236 µM
[2]
  apparent Kd: 0.0755 µM

## GAGGUACGAGGAUAUACAUAGAUACAGACACAUGUUCAAGUACAUGAGGAUCACCCAUGUAGAAGGCGUAUAUC
[1]
  apparent Kd: 0.0301 µM
[2]
  apparent Kd: 0.0449 µM

## ACUGUUUGAUUCCUCUUAUACAUGAGGAUCACCCAUGUUAUCGAGGAUAUGCAUUAGAGUGUUUAGCAGAAGGCGAUGUAGUUG
[1]
  apparent Kd: 0.00756 µM
[2]
  apparent Kd: 0.0191 µM

## UGCGUGUUAGGAUAUGCCAGCGCUACCUAAGGUAGGCUGUGGUAGAAGGAACAUGAGGAUCACCCAUGUAGGAG
[1]
  apparent Kd: 0.111 µM
[2]
  apparent Kd: 0.483 µM

## ACUAUACGAGGAUAUACUGUCGGGCCUCGGGCAUACAUACGACAUGAGGAUCACCCAUGUAGAAGGCGUUUACU
[1]
  apparent Kd: 0.0343 µM
[2]
  apparent Kd: 0.0616 µM

## GGUCCAUCUGUUAGGAUAUGCUUUGGGCUUCCGCAGUAGAAGGAACAUGAGGAUCACCCAUGUCCGAUGCCGUA
[1]
  apparent Kd: 0.0204 µM
[2]
  apparent Kd: 0.0254 µM

## CGUAUGUCAGGAUAUGCGUAUGCCGCCCAGAACGGGCAGCAGCAGAAGGGACAUGAGGAUCACCCAUGUUCGGG
[1]
  apparent Kd: 0.0683 µM
[2]
  apparent Kd: 0.0731 µM

## AGCCAACAUGAGGAUCACCCAUGUGUACGUUAUGUAGGAUAUCUGAUGCGCGCGUGCGCAAGAGAAGGACGAGACG
[3]
  apparent Kd: 0.0334 µM
[4]
  apparent Kd: 0.0212 µM

## ACAUGCAUAGCGAUAUGAUCGAAAAGUCAUGUCGCAAAAUUUAGAAGGACAUGAGGAUCACCCAUGUAGGAUAUGGGAGCAUGA
[3]
  apparent Kd: 0.0579 µM
[4]
  apparent Kd: 0.0132 µM

## CUCGGACAUGAGGAUCACCCAUGUGAGGAUAUGGUGCUAUCGUCAUUAGACGAUUGCGUUAGAAGGCACAUUUU
[1]
  apparent Kd: 0.0314 µM
[2]
  apparent Kd: 0.0801 µM

## AGGUAACAUGAGGAUCACCCAUGUCAGGAUAUCAUAAAGAUUAGAUUAGAGAAGAGGUUGAGAAGGGACUAUAU
[1]
  apparent Kd: 0.0449 µM
[2]
  apparent Kd: 0.0384 µM

## AAUAUAGAGCUGGAAUAAAACAUCACAUGAGGAUCACCCAUGUAGGAUAUCAGCACGAUAAGUGCUGAGAAGGACAUCCAGCUC
[1]
  apparent Kd: 0.0149 µM
[2]
  apparent Kd: 0.0141 µM

## UUAUUAUAUAUAGGAUAUUGAUGUAAUUUAUUUCAAGAAGGAUAUACAUGAGGAUCACCCAUGUUGGAUAGGGUUAGUUUGUUU
[3]
  apparent Kd: 0.0866 µM
[4]
  apparent Kd: 0.154 µM

## UGGUACAUGGGAGGAUAUGGGAAGAUACAUGAGGAUCACCCAUGUUUAAGAAUGCCGAGAGGCAACUAGAAGGCCCAUGUACCU
[3]
  apparent Kd: 1.09 µM
[4]
  apparent Kd: 0.0458 µM

## GUUGUUACUGAGGAUAUUAUUUUAUUCGACUGAUAAGAAGGCAGUACAUGAGGAUCACCCAUGUGGGUAGCCAG
[1]
  apparent Kd: 0.0279 µM
[2]
  apparent Kd: 0.17 µM

## ACCGAAUGAACAUGAGGAUCACCCAUGUACAGGAAACUGAAUGAGGAUAUCGAUAGCAAAGCUAUCGAGAAGGCAUGGGUCGGU
[3]
  apparent Kd: 0.285 µM
[4]
  apparent Kd: 0.0697 µM

## CUGAGGUGUCAAGGAUAUGCUACCGUUUCGGUAGCAGAAGGUGAUCACAUGAGGAUCACCCAUGUAUGCAUGCGUGAGCGUGCU
[3]
  apparent Kd: 0.0395 µM
[4]
  apparent Kd: 0.0554 µM

## GAGGAGCAAGGAUAUACGAGGAUAUGGUAGGUUGGAGAGUGACAUGAGGAUCACCCAUGUAGAAGGUGCGAGGG
[1]
  apparent Kd: 0.0667 µM
[2]
  apparent Kd: 0.0559 µM

## GGAUAGGACAGAGGAUAUACGUGCUUGAGAUACUAGCAAAAUUUCCUCACAUGAGGAUCACCCAUGUAGAAGGCUGUCCUAUCG
[1]
  apparent Kd: 0.0202 µM
[2]
  apparent Kd: 0.436 µM

## GCCAUCGUAUGAGGAUAUGGCACCGAAACGGUGCCAGAAGGCAUGUCAAUAGACAUGAGGAUCACCCAUGUUUUAUCGAUGGCA
[3]
  apparent Kd: 0.0897 µM
[4]
  apparent Kd: 0.0235 µM

## AAAAGCAAAGGAUAUACAUGAGGAUCACCCAUGUAAAAAAGAAAAGAGUAUAUGGCAUGUAGAAGGUUGCGUGG
[1]
  apparent Kd: 0.0345 µM
[2]
  apparent Kd: 0.0498 µM

## UAUGCCUUUGUGAGGAUAUACUUUGUUUGGUCGUAGUAGAAGGCACAUGAGGAUCACCCAUGUAGAUUUUUGGU
[1]
  apparent Kd: 0.0275 µM
[2]
  apparent Kd: 0.0722 µM

## UGGUCACAUGAGGAUCACCCAUGUCAGGAUAUCUACAUUGAAGCCUCGGCUUCAAUGUAGAGAAGGGAUAUAAU
[1]
  apparent Kd: 0.0655 µM
[2]
  apparent Kd: 0.148 µM

## AAAAACUGAGGAUAUACGAAAAAAAAAAAAAAAAAAAAAAAACAUGAGGAUCACCCAUGUAGAAGGCAGAAAAA
[1]
  apparent Kd: 0.0504 µM
[2]
  apparent Kd: 0.0381 µM

## GGUGUGAGGCAGGAUAUGCUAUAUGUUCGUAAUGCAGAAGGGUCUACAUGAGGAUCACCCAUGUGUGCGGUUGA
[1]
  apparent Kd: 0.172 µM
[2]
  apparent Kd: 0.413 µM

## GGUUUGGGAGGAUAUGGCUUGUUUGACAUGAGGAUCACCCAUGUAAGUGGAUCUUCCGGGCCAGAAGGCUCGGGCC
[1]
  apparent Kd: 0.104 µM
[2]
  apparent Kd: 0.188 µM

## GGCGAACAGGCUAACAUGAGGAUCACCCAUGUGGACUCAUGGUAGGAUAUCGGGAAGGAGGAAACCGAGAAGGGCCGGUGAGCU
[3]
  apparent Kd: 0.0677 µM
[4]
  apparent Kd: 0.0263 µM

## UUGGACGUCGUAGGAUAUGUAGGAUAUUCCUACAUGAGGAUCACCCAUGUUGACAUGGAAGAAGGACAGAAGGACGUUGUCCAU
[3]
  apparent Kd: 0.404 µM
[4]
  apparent Kd: 0.00574 µM

## AAAAAACAUGAGGAUCACCCAUGUCUUCGGACGUGAGGAUAUGUACAGACUUCGGUCUGUACAGAAGGCACGUCAA
[3]
  apparent Kd: 0.0313 µM
[4]
  apparent Kd: 0.0192 µM

## ACAUGAGGAUCACCCAUGUAGAAUGGAGAAGGUAGAUACUUGUGACUCACCCAUGUACAUAGGACUAAGGAUAUUCUAAUAAUU
[3]
  apparent Kd: 0.0944 µM
[4]
  apparent Kd: 0.0542 µM

## UGAUAACAUGUAGGAUAUCCAGCAUUGACCAUCGGAGAAGGACAUGAGGAUCACCCAUGUACCGAUACAAUGGGAUAAGGGAAU
[1]
  apparent Kd: 0.0161 µM
[2]
  apparent Kd: 0.0186 µM

## AUCCUGCGAGGAUAUACAUAAUUUUUUUCAUUUGGUUGCGAACAUGAGGAUCACCCAUGUAGAAGGUGCUUCAC
[1]
  apparent Kd: 0.0667 µM
[2]
  apparent Kd: 0.0625 µM

## GUCAGCUCGUGAGGAUAUACGACACUGCUUCGGCAGUGUAUUAAGAUCACAUGAGGAUCACCCAUGUAGAAGGCACGAGCUGAU
[1]
  apparent Kd: 0.00864 µM
[2]
  apparent Kd: 0.145 µM

## GUAGCAUACUGAGGAUAUUCAUACCGGAAACGGACAUGAGGAUCACCCAUGUGGCGAAAGCCUUUGGAGAAGGCAGAAUGCUAC
[3]
  apparent Kd: 0.0137 µM
[4]
  apparent Kd: 0.0137 µM
